In ChEMBL document CHEMBL2169837 (J Med Chem, 2012):
Converted amounts (≈) assume the structure as drawn. The source made the active and inactive calls. The rule behind the calls is not given here.

Legend:
[1] = molecular target: T1, Muscarinic acetylcholine receptor M1 (Homo sapiens, UniProt P11229); assay: Binding affinity to human muscarinic M1 receptor
T1 sequence (P11229 whole entry): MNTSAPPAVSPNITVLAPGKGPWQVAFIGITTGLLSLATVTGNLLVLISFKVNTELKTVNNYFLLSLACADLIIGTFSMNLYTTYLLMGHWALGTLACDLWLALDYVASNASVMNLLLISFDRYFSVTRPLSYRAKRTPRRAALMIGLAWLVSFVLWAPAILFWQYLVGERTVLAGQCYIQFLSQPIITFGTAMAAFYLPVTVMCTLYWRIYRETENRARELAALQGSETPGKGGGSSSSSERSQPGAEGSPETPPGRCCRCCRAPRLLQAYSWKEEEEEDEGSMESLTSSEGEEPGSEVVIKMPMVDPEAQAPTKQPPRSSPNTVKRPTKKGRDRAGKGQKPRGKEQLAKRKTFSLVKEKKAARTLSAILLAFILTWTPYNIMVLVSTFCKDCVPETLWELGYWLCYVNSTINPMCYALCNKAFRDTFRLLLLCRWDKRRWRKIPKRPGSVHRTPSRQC

Oxytocin receptor [2] = molecular target: T2, Oxytocin receptor (Homo sapiens, UniProt P30559); assay: Displacement of [3H]-AVP from human oxytocin receptor expressed in CHO cells after 30 mins; format: cell-based
T2 sequence (P30559 whole entry): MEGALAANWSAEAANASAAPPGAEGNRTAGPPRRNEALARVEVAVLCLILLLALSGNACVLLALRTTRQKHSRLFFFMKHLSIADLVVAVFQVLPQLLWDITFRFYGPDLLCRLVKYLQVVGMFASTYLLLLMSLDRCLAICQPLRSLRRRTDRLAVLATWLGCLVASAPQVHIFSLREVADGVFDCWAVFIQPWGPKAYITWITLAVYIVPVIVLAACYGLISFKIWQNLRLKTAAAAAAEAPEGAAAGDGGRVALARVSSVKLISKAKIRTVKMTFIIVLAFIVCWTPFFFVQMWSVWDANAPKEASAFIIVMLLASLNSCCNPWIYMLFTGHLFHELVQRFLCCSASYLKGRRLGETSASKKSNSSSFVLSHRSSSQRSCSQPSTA

[3] = molecular target: T3, Vasopressin V1b receptor (Homo sapiens) (UniProt P47901); assay: Displacement of [3H]-AVP from human vasopressin V1b receptor expressed in CHO cells at 10 uM after 30 mins; format: cell-based
T3 sequence (whole entry): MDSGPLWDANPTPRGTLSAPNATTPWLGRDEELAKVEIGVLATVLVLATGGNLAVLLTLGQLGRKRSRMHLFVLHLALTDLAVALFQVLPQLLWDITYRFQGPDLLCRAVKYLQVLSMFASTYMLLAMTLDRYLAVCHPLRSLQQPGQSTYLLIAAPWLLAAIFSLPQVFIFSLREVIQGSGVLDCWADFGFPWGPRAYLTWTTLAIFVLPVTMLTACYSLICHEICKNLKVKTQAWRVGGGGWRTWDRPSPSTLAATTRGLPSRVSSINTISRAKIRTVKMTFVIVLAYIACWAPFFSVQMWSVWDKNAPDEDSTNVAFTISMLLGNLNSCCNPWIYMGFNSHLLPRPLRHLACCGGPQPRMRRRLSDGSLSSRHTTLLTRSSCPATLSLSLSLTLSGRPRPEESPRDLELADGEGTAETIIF
How it was run: (§1)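 Human OTR, V1aR or V1bR membranes from CHO cells, [3H]-AVP displacement with compound at a single 10 μM concentration, 30 min at 30 °C in Tris-HCl pH 7.4/MgCl2/BSA buffer.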

Vasopressin V1b receptor = molecular target: T4, Vasopressin V1b receptor (Homo sapiens, UniProt P47901); assay: Displacement of [3H]-AVP from human vasopressin V1b receptor expressed in CHO cells after 30 mins; format: cell-based
T4 sequence (P47901 whole entry): T3 sequence (whole entry)

Vasopressin V1a receptor [4] = molecular target: T5, Vasopressin V1a receptor (Homo sapiens, UniProt P37288); assay: Displacement of [3H]-AVP from human vasopressin V1a receptor expressed in CHO cells at 10 uM after 30 mins; format: cell-based; how it was run: as §1
Target sequence in this assay (P37288 whole entry, looked up): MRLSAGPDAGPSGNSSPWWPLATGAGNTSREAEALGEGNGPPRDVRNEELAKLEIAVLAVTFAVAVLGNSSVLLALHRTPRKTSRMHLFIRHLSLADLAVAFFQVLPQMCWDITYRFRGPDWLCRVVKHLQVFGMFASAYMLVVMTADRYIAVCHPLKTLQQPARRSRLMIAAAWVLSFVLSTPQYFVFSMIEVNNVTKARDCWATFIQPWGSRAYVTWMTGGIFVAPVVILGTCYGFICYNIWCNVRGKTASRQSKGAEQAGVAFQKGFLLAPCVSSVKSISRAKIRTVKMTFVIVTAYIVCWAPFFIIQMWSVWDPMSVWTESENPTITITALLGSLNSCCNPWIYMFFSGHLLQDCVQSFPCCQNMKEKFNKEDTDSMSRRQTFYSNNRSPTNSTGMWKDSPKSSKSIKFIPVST

Vasopressin V1a receptor [5] = molecular target: T5, Vasopressin V1a receptor; assay: Displacement of [3H]-AVP from human vasopressin V1a receptor expressed in CHO cells after 30 mins; format: cell-based
Target sequence in this assay (P37288 whole entry): as the sequence (P37288 whole entry, looked up) above

Vasopressin V2 receptor [6] = molecular target: T6, Vasopressin V2 receptor (Homo sapiens, UniProt P30518); assay: Antagonist activity at human vasopressin V2 receptor expressed in CHO cells assessed as inhibition of AVP-induced cAMP accumulation after 30 mins by TR-FRET based HTRF assay; format: functional, cell-based
T6 sequence (P30518 whole entry): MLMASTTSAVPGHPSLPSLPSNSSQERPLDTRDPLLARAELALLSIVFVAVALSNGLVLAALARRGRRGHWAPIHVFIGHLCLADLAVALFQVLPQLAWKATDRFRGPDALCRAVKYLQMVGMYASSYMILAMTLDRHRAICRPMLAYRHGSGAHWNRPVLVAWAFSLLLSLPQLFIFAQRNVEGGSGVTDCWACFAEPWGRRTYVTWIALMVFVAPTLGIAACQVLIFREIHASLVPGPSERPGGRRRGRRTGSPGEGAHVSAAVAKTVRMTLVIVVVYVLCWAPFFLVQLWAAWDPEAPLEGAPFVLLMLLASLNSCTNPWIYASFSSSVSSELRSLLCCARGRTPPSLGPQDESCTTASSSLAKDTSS
How it was run: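 CHO cells stably expressing human V2R, 5 × 10^3 per well on polyornithine, used 24 h after seeding. Incubated 30 min at 37 °C with compound (10−12 to 10−5 M) plus phosphodiesterase inhibitor RO 201724 0.1 mM. Antagonist mode run with 1 nM AVP. Cells lysed and cAMP read by HTRF (TR-FRET). Kact/Kinact from three independent experiments in triplicate, mean ± SEM.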

Vasopressin V2 receptor [7] = molecular target: T6, Vasopressin V2 receptor; assay: Agonist activity at human vasopressin V2 receptor expressed in CHO cells assessed as cAMP accumulation after 30 mins by TR-FRET based HTRF assay; format: functional, cell-based
How it was run: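 CHO cells stably expressing human V2R, 5 × 10^3 per well on polyornithine, used 24 h after seeding. Cells lysed and cAMP read by HTRF (TR-FRET). Kact/Kinact from three independent experiments in triplicate, mean ± SEM.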

Vasopressin V2 receptor [8] = molecular target: T6, Vasopressin V2 receptor; assay: Displacement of [3H]-AVP from human vasopressin V2 receptor expressed in CHO cells after 30 mins; format: cell-based
[9] = Solubility of the compound in HEPES buffer at pH 7.4 after 24 hrs; format: physicochemical
How it was run: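 Solubility measured in pH 7.4 HEPES buffer after 24 h incubation at 22 °C.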

Oxytocin receptor [10] = molecular target: T2, Oxytocin receptor; assay: Binding affinity to oxytocin receptor
How it was run: (§2)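 Membranes (5 μg protein) from CHO cells stably expressing human V2R, V1aR, V1bR or OTR. Incubated 30 min at 30 °C in 50 mM Tris-HCl pH 7.4, 5 mM MgCl2, 1 mg/mL BSA with [3H]-AVP (1−2 nM) and competitor from 100 pM to 100 μM. Nonspecific binding with 10 μM AVP. GF/C filtration; Ki by nonlinear least-squares regression. Triplicate, at least three membrane batches.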

Vasopressin V1a receptor [11] = molecular target: T5, Vasopressin V1a receptor; assay: Binding affinity to vasopressin V1a receptor; how it was run: as §2
Target sequence in this assay (P37288 whole entry): as the sequence (P37288 whole entry, looked up) above

Vasopressin V2 receptor [12] = molecular target: T6, Vasopressin V2 receptor; assay: Binding affinity to SNAP-tagged vasopressin V2 receptor expressed in HEK293 cells after 1 hr by TR-FRET assay; format: cell-based
How it was run: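 HEK 293T cells electroporated with SNAP-tag–V2R and grown 48 h. Receptor labeled 1 h at 37 °C with SNAP-Lumi4-Tb (100 nM) or SNAP-RED (300 nM), then washed. Rising fluorescent-ligand concentrations added and incubated overnight at 4 °C. TR-FRET read with excitation 340 nm, emission 620/665 nm. Nonspecific binding taken with 10 μM unlabeled ligand. Kd from saturation, three experiments in triplicate.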

| Structure (SMILES) | Ki [1] | Ki (Oxytocin receptor [2]) | inhibition [3] | Ki (Vasopressin V1b receptor) | inhibition (Vasopressin V1a receptor [4]) | Ki (Vasopressin V1a receptor [5]) | Kb (Vasopressin V2 receptor [6]) | inhibition (Vasopressin V2 receptor [6]) | Activity (Vasopressin V2 receptor [7]) | Ki (Vasopressin V2 receptor [8]) | solubility at 24 h [9] | Ki (Oxytocin receptor [10]) | Ki (Vasopressin V1a receptor [11]) | Kd (Vasopressin V2 receptor [12]) |
| --- | --- | --- | --- | --- | --- | --- | --- | --- | --- | --- | --- | --- | --- | --- |
| O=C(CCC1=[N+]2C(C=C1)Cc1ccc(-c3cccs3)n1[B-]2(F)F)NCCCCCCN1CCN(CC(=O)N2c3ccccc3C(=O)Nc3cccnc32)CC1 (stereo not drawn) | 8.8 nM | – | – | – | – | – | – | – | – | – | – | – | – | – |
| CCN(CC)c1ccc2c(-c3ccc(S(=O)(=O)[O-])cc3S(=O)(=O)NCCOCCOCCOCCn3cc(CNC(=O)CCC(=O)NC4CCCN(C(=O)c5ccc(NC(=O)c6ccccc6C)cc5)c5ccccc54)nn3)c3ccc(=[N+](CC)CC)cc-3oc2c1 (stereo not drawn) | – | 307 nM | < 50% | > 10000 nM | < 50% | > 10000 nM | 164 nM | Dose-dependent effect | inactive | 188 nM | – | – | – | – |
| CCN(CC)c1ccc2c(-c3ccc(S(=O)(=O)NCCOCCOCCOCCn4cc(CNC(=O)CCC(=O)NC5CCCN(C(=O)c6ccc(NC(=O)c7ccccc7C)cc6)c6ccccc65)nn4)cc3S(=O)(=O)[O-])c3ccc(=[N+](CC)CC)cc-3oc2c1 (stereo not drawn) | – | 495 nM | < 50% | > 10000 nM | < 50% | > 10000 nM | 16.7 nM | Dose-dependent effect | inactive | 54.3 nM | 3.4 µM (≈ 4.4 µg/mL) | – | – | – |
| CCN(CC)c1ccc2c(-c3ccc(S(=O)(=O)NCCCCC(=O)NC4CCCN(C(=O)c5ccc(NC(=O)c6ccccc6-c6ccccc6)cc5)c5ccccc54)cc3S(=O)(=O)[O-])c3ccc(=[N+](CC)CC)cc-3oc2c1 (stereo not drawn) | – | – | – | – | – | – | 0.66 nM | Dose-dependent effect | inactive | 7.6 nM | 3.1 µM (≈ 3.41 µg/mL) | – | – | – |
| CCN(CC)c1ccc2c(-c3ccc(S(=O)(=O)NC4CCCN(C(=O)c5ccc(NC(=O)c6ccccc6-c6ccccc6)cc5)c5ccccc54)cc3S(=O)(=O)[O-])c3ccc(=[N+](CC)CC)cc-3oc2c1 (stereo not drawn) | – | – | – | – | – | – | 3.8 nM | Dose-dependent effect | inactive | 25.3 nM | 2.1 µM (≈ 2.1 µg/mL) | – | – | – |
| Cc1ccccc1C(=O)Nc1ccc(C(=O)N2CCCC(N(C)C)c3ccccc32)cc1 (stereo not drawn) [MOZAVAPTAN] | – | – | – | – | – | – | – | Dose-dependent effect | inactive | – | – | 660 nM | 195 nM | – |
| CCN1/C(=C/C=C/C=C/C2=[N+](CC)c3ccc(S(=O)(=O)[O-])cc3C2(C)C)C(C)(CCCC(=O)NCCOCCOCCOCCn2cc(CNC(=O)CCC(=O)NC3CCCN(C(=O)c4ccc(NC(=O)c5ccccc5-c5ccccc5)cc4)c4ccccc43)nn2)c2cc(S(=O)(=O)O)ccc21 (stereo not drawn) | – | 808 nM | < 50% | > 10000 nM | – | 1750 nM | 0.1 nM | Dose-dependent effect | inactive | 9.02 nM | – | – | – | 2.33 nM |
